The source of these data is ChEMBL document CHEMBL4177526, “Discovery and structure activity relationship of the first potent cryptosporidium FIKK kinase inhibitor” (Bioorg Med Chem, 2017).

Data set [1] is described as follows: Inhibition of Cryptosporidium parvum CDPK1 using PLARTLSVAGLPGKK peptide as substrate by NADH coupled LDH-PK ATPase assay. In short, it runs like this: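 NADH-coupled LDH-PK ATPase read-out with 1.2 nM recombinant CpCDPK1, 0.25 mM ATP, 0.1 mM Syntide 2.0 peptide and 2 mM CaCl2. Inhibitors were made as 10 mM DMSO stocks and tested in 2-fold serial dilutions. IC50 is the average of triplicate experiments.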

For data set [2], the system named is Cryptosporidium parvum. Kind of data set: Inhibition of recombinant Cryptosporidium parvum FIKK assessed as change in melting temperature at 50 uM by differential static light scattering method.
Data set [3] in a line: Inhibition of recombinant Cryptosporidium parvum FIKK using RRRAPSFYRK peptide as substrate by NADH coupled LDH-PK ATPase assay.
Data set [4] is described as follows: Permeability in human Caco2 cells. The data set is classed as ADME, cell-based. As to conditions: Caco-2, read-out: permeability.
Data set [5] is described as follows: Ratio of EC50 for antiparasitic activity against Cryptosporidium parvum Iowa oocysts infected in human HCT8 cells to IC50 for recombinant Cryptosporidium parvum FIKK. The data set is classed as functional, cell-based.
Data set [6] concerns Cryptosporidium parvum. Kind of data set: Antiparasitic activity against Cryptosporidium parvum Iowa oocysts infected in human HCT8 cells pretreated prior to infection measured after 48 hrs by fluorescein labeled Vicia villosa lectin/Hoechst 33258 staining based epifluorescence microscopic analysis. The data set is classed as functional, organism-based. In short, it runs like this: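 HCT-8 cells grown in RPMI-1640 with 10% heat-inactivated FBS and penicillin. Three-fold compound dilutions in culture medium were added to confluent cells before about 5500 excysted C. parvum Iowa oocysts per well. After 48 h, cells were fixed with 4% paraformaldehyde and permeabilized. Vacuoles were stained with fluorescein-Vicia villosa lectin (1.33 µg/mL, 1 h, 37 °C) and nuclei with Hoechst 33258, then imaged by epifluorescence microscopy.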

Data set [7] can be described thus: Ratio of EC50 for antiparasitic activity against Cryptosporidium parvum Iowa oocysts infected in human HCT8 cells to IC50 for Cryptosporidium parvum CDPK1. It is filed as functional.
Data set [8] in a line: Efflux ratio of permeability in human Caco2 cells. It is filed as ADME, cell-based. As to conditions: Caco-2. On the technique in general: Passage across Caco-2 layers is used to estimate intestinal permeability.
Data set [9] in a line: Inhibition of Cryptosporidium parvum Iowa II glycogen synthase kinase.
Data set [10] relates to Cryptosporidium parvum Iowa II. Description: Inhibition of Cryptosporidium parvum Iowa II glycogen synthase kinase assessed as change in melting temperature by DSLS method.
Data set [11] concerns the target Calcium-dependent protein kinase 2 (Cryptosporidium parvum) (UniProt Q6S4V9). Kind of data set: Inhibition of Cryptosporidium parvum calcium-dependent protein kinase 2 assessed as change in melting temperature by DSLS method.
A short description of data set [12]: Inhibition of Cryptosporidium parvum CDPK6.
In data set [13] the target is Mitogen-activated protein kinase kinase kinase kinase 4 (Homo sapiens) (UniProt O95819). Kind of data set: Inhibition of human MAP4K4 at 1 uM relative to control.
In data set [14] the target is Cell division control protein 28, putative (Cryptosporidium parvum (strain Iowa II), UniProt A3FPL9). Description: Inhibition of Cryptosporidium parvum Iowa II cell division control protein 28.
Data set [15] deals with Cell division control protein 28, putative (Cryptosporidium parvum (strain Iowa II)) (UniProt A3FPL9). Kind of data set: Inhibition of Cryptosporidium parvum Iowa II cell division control protein 28 assessed as change in melting temperature by DSLS method.
The test system of data set [16] is Cryptosporidium parvum. Kind of data set: Inhibition of Cryptosporidium parvum CDPK1 assessed as increase in thermal stabilization.
Data set [17] can be described thus: Inhibition of Cryptosporidium parvum Iowa II cyclin-dependent kinase 3.
Data set [18] addresses Calcium/calmodulin-dependent protein kinase with a kinase domain and 4 calmodulin like EF hands (Cryptosporidium parvum (strain Iowa II)) (UniProt Q5CYL9). Kind of data set: Inhibition of Cryptosporidium parvum Iowa II calcium/calmodulin-dependent protein kinase with a kinase domain and 4 calmodulin like EF hands assessed as change in melting temperature by DSLS method.
The nature of data set [19]: Inhibition of Cryptosporidium parvum Iowa II ser/Thr protein kinase FIKK.
Data set [20] deals with Calcium/calmodulin-dependent protein kinase with a kinase domain and 4 calmodulin like EF hands (Cryptosporidium parvum (strain Iowa II), UniProt Q5CYL9). Kind of data set: Inhibition of Cryptosporidium parvum Iowa II calcium/calmodulin-dependent protein kinase with a kinase domain and 4 calmodulin like EF hands.
Data set [21] addresses Mitogen-activated protein kinase 14 (Homo sapiens) (UniProt Q16539). Description: Inhibition of human p38alpha at 1 uM relative to control.
Data set [22] concerns the target Calcium/calmodulin-dependent protein kinase with a kinase domain and 2 calmodulin-like EF hands (Cryptosporidium parvum (strain Iowa II), UniProt Q5CZ29). Description: Inhibition of Cryptosporidium parvum Iowa II calcium/calmodulin-dependent protein kinase with a kinase domain and 2 calmodulin-like EF hands.
Another data set deals with Cgd5_820 protein (Cryptosporidium parvum, UniProt F0X4H1). Kind of data set: Inhibition of Cryptosporidium parvum calcium/calmodulin dependent protein kinase with a kinase domain and 4 calmodulin like EF hands.
The target in data set [23] is Vascular endothelial growth factor receptor 2 (Homo sapiens) (UniProt P35968). Kind of data set: Inhibition of human KDR at 1 uM relative to control.
Data set [24] addresses Mitogen-activated protein kinase (Cryptosporidium parvum (strain Iowa II)) (UniProt A3FQ79). Description: Inhibition of Cryptosporidium parvum Iowa II mitogen-activated protein kinase assessed as change in melting temperature by DSLS method.
Data set [25] is described as follows: Inhibition of Cryptosporidium parvum Iowa II serine/threonine-protein kinase Nek2.
The target in data set [26] is Cgd5_820 protein (Cryptosporidium parvum) (UniProt F0X4H1). Kind of data set: Inhibition of Cryptosporidium parvum calcium/calmodulin dependent protein kinase with a kinase domain and 4 calmodulin like EF hands assessed as change in melting temperature by DSLS method.
Data set [27] has as its target Mitogen-activated protein kinase (Cryptosporidium parvum (strain Iowa II), UniProt A3FQ79). Description: Inhibition of Cryptosporidium parvum Iowa II mitogen-activated protein kinase.
Data set [28] has as its system Cryptosporidium parvum Iowa II. Kind of data set: Inhibition of Cryptosporidium parvum Iowa II cyclin-dependent kinase 3 assessed as change in melting temperature by DSLS method.
Data set [29] concerns Cryptosporidium parvum. Kind of data set: Inhibition of Cryptosporidium parvum CDPK6 assessed as change in melting temperature by DSLS method.
The target of data set [30] is Calcium-dependent protein kinase 2 (Cryptosporidium parvum, UniProt Q6S4V9). Kind of data set: Inhibition of Cryptosporidium parvum calcium-dependent protein kinase 2.
Data set [31] is described as follows: Inhibition of Cryptosporidium parvum Iowa II calcium/calmodulin-dependent protein kinase.
Data set [32] concerns the target Vascular endothelial growth factor receptor 2 (Homo sapiens) (UniProt P35968). Kind of data set: Inhibition of human KDR at 100 nM relative to control.
Data set [33] deals with Cryptosporidium parvum Iowa II. Description: Inhibition of Cryptosporidium parvum Iowa II calcium/calmodulin-dependent protein kinase assessed as change in melting temperature by DSLS method.
In data set [34] the target is Calcium/calmodulin-dependent protein kinase with a kinase domain and 2 calmodulin-like EF hands (Cryptosporidium parvum (strain Iowa II)) (UniProt Q5CZ29). Kind of data set: Inhibition of Cryptosporidium parvum Iowa II calcium/calmodulin-dependent protein kinase with a kinase domain and 2 calmodulin-like EF hands assessed as change in melting temperature by DSLS method.

Data set [35] deals with Cryptosporidium parvum Iowa II. Kind of data set: Inhibition of Cryptosporidium parvum Iowa II Serine/threonine-protein kinase Nek2 assessed as change in melting temperature by DSLS method.
Data set [36] deals with Cryptosporidium parvum. Kind of data set: Antiparasitic activity against Cryptosporidium parvum isolate AUCP-1 sporozoites infected in human HCT8 cells treated for 24 hrs followed by compound washout and supplemented with fresh medium containing compound at 24 intervals. It is filed as functional, organism-based. To be noted: isolate AUCP-1, HCT-8, 24 h.
Where [37] appears, read: Cryptosporidium parvum, Iowa, HCT-8, read-out: EC50.

The source made the active and inactive calls. The calls are words filed in the database; no cut-off is given here.

Vascular endothelial growth factor receptor 2 (Homo sapiens), sequence (P35968 whole entry): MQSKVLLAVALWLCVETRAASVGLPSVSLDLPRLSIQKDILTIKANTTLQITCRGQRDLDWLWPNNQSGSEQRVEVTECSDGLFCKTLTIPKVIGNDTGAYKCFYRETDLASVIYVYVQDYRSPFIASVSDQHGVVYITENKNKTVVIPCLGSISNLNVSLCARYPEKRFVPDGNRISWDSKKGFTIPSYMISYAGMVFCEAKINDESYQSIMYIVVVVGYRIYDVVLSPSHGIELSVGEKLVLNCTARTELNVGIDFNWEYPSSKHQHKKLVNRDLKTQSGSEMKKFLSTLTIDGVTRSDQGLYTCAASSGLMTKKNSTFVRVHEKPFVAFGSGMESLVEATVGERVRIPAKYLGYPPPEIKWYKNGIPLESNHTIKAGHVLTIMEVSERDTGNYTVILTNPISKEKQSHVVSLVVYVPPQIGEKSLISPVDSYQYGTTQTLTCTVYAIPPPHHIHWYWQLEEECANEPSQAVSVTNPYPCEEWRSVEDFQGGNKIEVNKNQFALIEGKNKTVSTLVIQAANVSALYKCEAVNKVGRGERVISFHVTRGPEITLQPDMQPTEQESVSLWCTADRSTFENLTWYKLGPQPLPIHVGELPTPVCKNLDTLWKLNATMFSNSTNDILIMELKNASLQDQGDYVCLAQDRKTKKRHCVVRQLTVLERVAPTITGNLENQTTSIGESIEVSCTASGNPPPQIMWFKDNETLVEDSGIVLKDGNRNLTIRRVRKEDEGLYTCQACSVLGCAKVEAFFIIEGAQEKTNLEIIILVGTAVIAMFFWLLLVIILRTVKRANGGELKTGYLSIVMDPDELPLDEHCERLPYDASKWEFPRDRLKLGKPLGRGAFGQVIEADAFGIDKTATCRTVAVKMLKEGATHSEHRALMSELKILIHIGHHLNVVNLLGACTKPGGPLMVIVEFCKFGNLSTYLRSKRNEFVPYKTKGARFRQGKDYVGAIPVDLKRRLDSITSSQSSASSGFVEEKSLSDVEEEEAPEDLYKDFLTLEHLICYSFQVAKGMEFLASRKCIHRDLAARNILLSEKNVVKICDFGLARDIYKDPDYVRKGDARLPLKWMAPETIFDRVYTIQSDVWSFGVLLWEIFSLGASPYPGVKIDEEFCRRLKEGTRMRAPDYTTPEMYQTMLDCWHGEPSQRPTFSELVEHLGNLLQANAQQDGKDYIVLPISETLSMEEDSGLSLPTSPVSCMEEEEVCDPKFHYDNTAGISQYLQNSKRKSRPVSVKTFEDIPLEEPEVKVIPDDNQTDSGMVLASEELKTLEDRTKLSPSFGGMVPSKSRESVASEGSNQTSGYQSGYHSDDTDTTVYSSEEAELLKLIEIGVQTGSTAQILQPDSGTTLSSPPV
Cgd5_820 protein (Cryptosporidium parvum), sequence (F0X4H1 as listed by the source): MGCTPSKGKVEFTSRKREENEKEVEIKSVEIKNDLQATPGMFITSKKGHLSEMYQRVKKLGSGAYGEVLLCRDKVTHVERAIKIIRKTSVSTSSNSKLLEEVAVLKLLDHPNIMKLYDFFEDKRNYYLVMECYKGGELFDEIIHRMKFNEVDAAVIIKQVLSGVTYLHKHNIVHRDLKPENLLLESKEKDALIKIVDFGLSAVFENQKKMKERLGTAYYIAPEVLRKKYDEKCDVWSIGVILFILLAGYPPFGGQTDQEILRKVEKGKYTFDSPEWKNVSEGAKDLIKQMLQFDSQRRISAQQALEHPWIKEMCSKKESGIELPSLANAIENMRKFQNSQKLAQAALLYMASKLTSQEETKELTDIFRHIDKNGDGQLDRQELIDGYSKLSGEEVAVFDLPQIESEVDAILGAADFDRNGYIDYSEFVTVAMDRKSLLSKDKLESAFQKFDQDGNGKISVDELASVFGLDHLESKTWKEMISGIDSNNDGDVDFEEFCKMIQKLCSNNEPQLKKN
Cgd5_820 protein, sequence (F0X4H1 whole entry, the tested form may be a part): as the sequence (F0X4H1 as listed by the source) above
Calcium-dependent protein kinase 2, sequence (Q6S4V9 whole entry): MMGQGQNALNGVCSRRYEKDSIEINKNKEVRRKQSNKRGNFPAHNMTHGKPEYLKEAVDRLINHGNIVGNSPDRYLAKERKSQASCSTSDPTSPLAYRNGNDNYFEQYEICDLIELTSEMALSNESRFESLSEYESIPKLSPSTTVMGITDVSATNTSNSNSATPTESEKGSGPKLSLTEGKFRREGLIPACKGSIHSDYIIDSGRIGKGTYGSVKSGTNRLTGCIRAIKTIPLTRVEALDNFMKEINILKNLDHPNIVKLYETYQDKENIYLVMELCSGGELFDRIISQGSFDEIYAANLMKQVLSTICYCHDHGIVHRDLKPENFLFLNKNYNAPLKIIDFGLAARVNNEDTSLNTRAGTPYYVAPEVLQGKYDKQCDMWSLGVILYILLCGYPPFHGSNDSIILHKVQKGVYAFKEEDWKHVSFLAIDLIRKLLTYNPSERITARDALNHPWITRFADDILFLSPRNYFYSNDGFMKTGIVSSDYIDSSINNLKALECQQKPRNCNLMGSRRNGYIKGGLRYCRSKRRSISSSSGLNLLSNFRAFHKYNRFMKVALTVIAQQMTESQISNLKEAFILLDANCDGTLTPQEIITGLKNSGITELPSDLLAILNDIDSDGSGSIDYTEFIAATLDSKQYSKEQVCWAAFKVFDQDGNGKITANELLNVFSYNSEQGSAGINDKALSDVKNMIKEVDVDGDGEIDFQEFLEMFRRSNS
Calcium-dependent protein kinase 2 (Cryptosporidium parvum), sequence (Q6S4V9 as listed by the source): as the sequence (Q6S4V9 whole entry) above
Mitogen-activated protein kinase (Cryptosporidium parvum (strain Iowa II)), sequence (A3FQ79 as listed by the source): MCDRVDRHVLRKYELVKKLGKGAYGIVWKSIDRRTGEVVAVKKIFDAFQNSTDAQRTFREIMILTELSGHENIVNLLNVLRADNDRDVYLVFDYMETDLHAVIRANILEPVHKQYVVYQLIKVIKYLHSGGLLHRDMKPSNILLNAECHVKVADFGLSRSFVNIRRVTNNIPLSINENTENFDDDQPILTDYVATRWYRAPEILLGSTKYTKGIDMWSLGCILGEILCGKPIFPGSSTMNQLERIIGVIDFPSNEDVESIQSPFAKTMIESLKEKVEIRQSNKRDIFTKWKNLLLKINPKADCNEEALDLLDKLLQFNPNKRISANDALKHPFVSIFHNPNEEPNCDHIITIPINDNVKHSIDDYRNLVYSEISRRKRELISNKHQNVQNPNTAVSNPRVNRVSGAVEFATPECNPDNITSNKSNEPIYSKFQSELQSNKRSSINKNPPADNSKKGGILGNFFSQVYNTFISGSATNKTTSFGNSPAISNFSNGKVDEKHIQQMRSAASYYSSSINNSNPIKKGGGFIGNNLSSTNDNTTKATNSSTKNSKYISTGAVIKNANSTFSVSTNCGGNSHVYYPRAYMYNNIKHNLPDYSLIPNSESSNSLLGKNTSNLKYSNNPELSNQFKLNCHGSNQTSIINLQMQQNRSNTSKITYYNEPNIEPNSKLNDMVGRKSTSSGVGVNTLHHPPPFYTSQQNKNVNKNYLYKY
Cell division control protein 28, putative (Cryptosporidium parvum (strain Iowa II)), sequence (A3FPL9 as listed by the source): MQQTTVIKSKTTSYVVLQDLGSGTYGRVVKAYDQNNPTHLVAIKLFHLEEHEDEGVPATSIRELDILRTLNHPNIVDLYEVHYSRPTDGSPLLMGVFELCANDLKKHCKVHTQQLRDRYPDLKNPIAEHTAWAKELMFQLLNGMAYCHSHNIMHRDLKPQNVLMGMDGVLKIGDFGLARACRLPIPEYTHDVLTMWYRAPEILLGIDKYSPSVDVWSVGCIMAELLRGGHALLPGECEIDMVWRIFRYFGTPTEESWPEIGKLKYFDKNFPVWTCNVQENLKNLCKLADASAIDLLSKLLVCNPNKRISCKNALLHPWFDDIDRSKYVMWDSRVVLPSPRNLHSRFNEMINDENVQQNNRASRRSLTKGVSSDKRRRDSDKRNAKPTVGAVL

Regarding `COc1ccc(-c2nc(N)sc2-c2ccc3ncccc3n2)cc1`, the figures for the IC50 in data set [1] and in data set [3] were 2600 nM and > 10000 nM, respectively. For the same compound, the ΔTm (in general, the shift of the melting midpoint relative to a reference) in the data set on Cryptosporidium parvum [2] was determined as 0.4 °C.
For the compound `Nc1nc(-c2ccc(Cl)c(Cl)c2)c(-c2ccc3ncccc3n2)s1`, the IC50 – broadly, the midpoint of a concentration-inhibition curve – is > 10000 nM in [1] and 750 nM in [3].
For the compound `CC(C)c1cccc(-c2nc(N)sc2-c2ccc3ncccc3n2)c1`, the IC50 in [1] and in [3] was > 10000 nM in each case. In addition, the ΔTm with Cryptosporidium parvum [2] was determined as 1 °C.
Turning to `Nc1nc(-c2cccc(F)c2)c(-c2ccc3ncccc3n2)s1`, in [4], the Papp was determined as 16 ×10⁻⁶ cm/s. Further, the IC50 amounted to 210 nM in [1] and 220 nM in data set [3]. Also, the Ratio in [5] and in data set [7] was 6 each time. The EC50 (commonly the concentration that produces a half-maximal response) in the data set with Cryptosporidium parvum [6] (setting [37]) stood at 1300 nM. The ΔTm in the data set with Cryptosporidium parvum [2] was found to be 4.9 °C. The efflux ratio (commonly a quotient of directional permeabilities that is used to spot active efflux) in data set [8] was < 1.
For `CCc1cccc(-c2nc(N)sc2-c2ccc3ncccc3n2)c1`, the results for the IC50 in data set [1] and in data set [3] were 74 nM and > 10000 nM, respectively.
For the compound `Nc1nc(-c2ccccc2)c(-c2ccc3ncccc3n2)s1`, the figures for the IC50 in [1] and in [3] were 190 nM and 42 nM, respectively. In the data set with Cryptosporidium parvum [2], the ΔTm turned out to be 4.2 °C.
Regarding `Cc1cc(-c2nc(N)sc2-c2ccc3ncccc3n2)ccc1F`, the figures for the IC50 in [1] and in [3] were 73 nM and 140 nM, respectively.
Consider `Nc1nc(-c2cccc(Cl)c2)c(-c2ccc3ncccc3n2)s1` [GW780159X], for which the IC50 in data set [9] is > 10000 nM; in data set [12], > 10000 nM; in data set [14], > 10000 nM; in data set [17], > 10000 nM; in data set [1] it was 84 nM; in data set [19], 3 nM. Also, the IC50 was > 10000 nM in data set [20]; > 10000 nM in data set [22]; > 10000 nM on Cgd5_820 protein; > 10000 nM in data set [25]; > 10000 nM in [27]; 3 nM in data set [3]. Further, the IC50 in data set [30] and in data set [31] was > 10000 nM in each case. In addition, the ΔTm in data set [10], in [11], in data set [15], in data set [18], in [24] and in data set [26] was < 2 °C throughout. Also, the ΔTm in the data set on Cryptosporidium parvum [2] is 5.1 °C; in data set [28], < 2 °C; in the data set on Cryptosporidium parvum [29] it was < 2 °C; in data set [33] it was < 2 °C; in data set [34], < 2 °C; in data set [35], < 2 °C. In addition, the inhibition (usually the drop in the measured response relative to a control, in per cent) stood at 60% in data set [13], 50% in data set [21], 67% in [23] and 33% in data set [32]. Besides, in the data set on Cryptosporidium parvum [16], the inhibition entry was “Active”. For the same compound, the Ratio was found to be 1840 in data set [5] and 66 in data set [7]. The EC50 in the data set with Cryptosporidium parvum [6] (setting [37]) is 5500 nM.
Turning to `CC(C)(C)n1nc(-c2cccc3ccccc23)c2c(N)ncnc21`, the EC50 with Cryptosporidium parvum [36] stood at 2560 nM; in the data set on Cryptosporidium parvum [6] (setting [37]) it was 4100 nM. In addition, the Ratio in [7] is 1.
Regarding `Nc1nc(-c2ccc(F)c(Cl)c2)c(-c2ccc3ncccc3n2)s1`, the IC50 in [1] worked out at 450 nM; in data set [3] it was 25 nM. Further, in the data set on Cryptosporidium parvum [2], the ΔTm came out at 3.6 °C.
Turning to `Nc1nc(-c2ccc(Cl)cc2)c(-c2ccc3ncccc3n2)s1`, the figures for the IC50 in data set [1] and in data set [3] were 375 nM and 3260 nM, respectively.
`Nc1nc(-c2cc(Cl)cc(Cl)c2)c(-c2ccc3ncccc3n2)s1`: the values for the IC50 in data set [1] and in data set [3] were 3500 nM and > 10000 nM, respectively. The EC50 result in the data set on Cryptosporidium parvum [6] is “Not Active”.
As to `Nc1nc(-c2cccc(C(F)(F)F)c2)c(-c2ccc3ncccc3n2)s1`, the IC50 in [1] amounted to 350 nM; in data set [3] it was 1200 nM.
The like results for `N#Cc1cccc(-c2nc(N)sc2-c2ccc3ncccc3n2)c1` were, in that order, 1500 nM and 4100 nM.
The like results for `CC(=O)Nc1nc(-c2cccc(Cl)c2)c(-c2ccc3ncccc3n2)s1` were, in that order, 330 nM and > 10000 nM.
On to `COc1cccc(-c2nc(N)sc2-c2ccc3ncccc3n2)c1`, for which the IC50 is 260 nM in data set [1] and 180 nM in data set [3].
With `CNc1nc(-c2cccc(Cl)c2)c(-c2ccc3ncccc3n2)s1`, the results for the IC50 in [1] and in data set [3] were 1510 nM and 3600 nM, respectively.
Take `Cc1ccc(-c2nc(N)sc2-c2ccc3ncccc3n2)cc1C`: the IC50 in data set [1] was 19 nM; in [3], 2900 nM. Further, the figures for the Ratio in data set [5] and in data set [7] were 1.3 and 204, respectively. Moreover, the EC50 in the data set on Cryptosporidium parvum [6] (setting [37]) came to 3900 nM. The ΔTm with Cryptosporidium parvum [2] worked out at 0.82 °C.
On to `Cc1ccnc2ccc(-c3sc(N)nc3-c3ccc(F)c(Cl)c3)nc12`, for which the results for the IC50 in [1] and in data set [3] were 400 nM and > 10000 nM, respectively.
For `Nc1nc(-c2ccc(F)cc2)c(-c2ccc3ncccc3n2)s1` [GW785804X], the IC50 in data set [1] and in data set [3] was 220 nM throughout. In the data set on Cryptosporidium parvum [2], the ΔTm was determined as 4.7 °C.
